Starred links: 1 amine or outer side, 2 acyl side, 3 side chain; linkers in the order of their positions; H or OH if unused. Positions of bridges follow the written chain, without caps; N, C: chain ends. Non-standard residues stand in square brackets, D forms with d. Residues, ends and D or L forms follow the SMILES beside them. Chains are numbered I, II in the order given. Actinocin(1to9) = Cc1c2oc3c(C)ccc(C(=O)[*:2])c3nc-2c(C(=O)[*:1])c(N)c1=O; NMeV = CN[C@H](C(=O)O)C(C)C; Sar = CNCC(=O)O
Experiments:
[1] = system: Colon carcinoma cell; test: Mean graph mid point was measured on colon cancer cells.; assay type: functional, Homo sapiens
Procedure, shortened: (§1)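 Human tumor panel of about 55 lines: leukemia, melanoma, non-small-cell lung, colon, CNS, ovarian, renal, prostate and breast. Compounds generally tested from 10^-4 to 10^-8 M, noting 50% growth inhibition for each line. Mean graph midpoints taken for all lines, leukemic lines and colon lines. Duplicate or triplicate runs were averaged.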

[2] = Selectivity index is the ratio of MG MID value for all cell lines to that of leukemic cells; assay type: functional
[3] = system: leukaemia cell line; test: Mean graph mid point was measured on leukemic cells.; assay type: functional, Homo sapiens; procedure, shortened: as §1
[4] = Selectivity index is the ratio of MG MID value for all cell lines to that of colon cancer cells; assay type: functional
[5] = system: Tumor cancer cell line; test: Mean graph mid point was measured on all cell lines.; assay type: functional, Homo sapiens; procedure, shortened: as §1
[6] = system: MOLT-4; test: Concentration required to inhibit 50% of cell growth on human Molt 4/C8 cells.; assay type: functional, cell-based
Procedure, shortened: (§2)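 Murine P388 D1 and L1210 leukemia cells and human Molt 4/C8 and CEM T-lymphocytes were tested. IC50 is the concentration inhibiting 50% of growth.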

[7] = system: L1210; test: Concentration required to inhibit 50% of cell growth on murine L1210 cells.; assay type: functional, cell-based; details: Mus musculus; procedure, shortened: as §2
[8] = system: P388; test: Concentration required to inhibit 50% of cell growth on murine P388 D1 cells.; assay type: functional, cell-based; details: Mus musculus
[9] = system: CCRF-CEM; test: Concentration required to inhibit 50% of cell growth on CEM lymphocytes.; assay type: functional, cell-based; details: Homo sapiens; procedure, shortened: as §2
[10] = species: Homo sapiens; test: Inhibition of RNA synthesis was evaluated on human Jurkat T-cells after 8 hours.; assay type: functional; design: concentration or dose not given beside the values
[11] = species: Homo sapiens; test: Inhibition of protein synthesis was evaluated on human Jurkat T-cells after 8 hours.; assay type: functional; design: concentration or dose not given beside the values
[12] = species: Homo sapiens; test: Apoptotic index calculated using human Jurkat T cells; assay type: functional
Procedure, shortened: (§3)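 Jurkat T cells exposed at concentrations giving IC80 (IC80 determined after 48 h exposure). Nuclei stained with ethidium bromide (0.1% w/v) plus acridine orange (0.1% w/v). Apoptotic index = (cells with apoptotic nuclei / cells counted) × 100.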

[13] = species: Homo sapiens; test: (§4) Inhibitory concentration was evaluated on human Jurkat T-cells after their exposure for 48 hours; assay type: functional, cell-based
Procedure, shortened: (§5)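 Human Jurkat T cells exposed to compounds for 48 h. Viability scored by nigrosin dye exclusion, used in place of trypan blue. IC50 and IC80 taken from the resulting viability data.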

[14] = species: Homo sapiens; test: as §4; assay type: functional; procedure, shortened: as §5
[15] = system: Mus musculus; test: Ip score was calculated by implanting different tumor cell lines in hollow fibres in mice by the intraperitoneal route (Net cell kill was not observed).; assay type: functional
[16] = system: Mus musculus; test: sc score was calculated by implanting different tumor cell lines in hollow fibres in mice by the subcutaneously route (Net cell kill was not observed).; assay type: functional
[17] = species: Homo sapiens; test: Apoptotic index was evaluated on human Jurkat T-cells after 24 hours.(Using 80% inhibitory concentration); assay type: functional; procedure, shortened: as §3
[18] = system: Mus musculus; test: Ip score was calculated by implanting different tumor cell lines in hollow fibres in mice by the intraperitoneal route (Net cell kill was not observed); assay type: functional
[19] = system: Mus musculus; test: Sc score was calculated by implanting different tumor cell lines in hollow fibres in mice by the subcutaneously route (Net cell kill was not observed); assay type: functional

Compound | MG MID [1] | MG MID [3] | MG MID [5] | IC50 [6] | IC50 [7] | IC50 [8] | IC50 [9] | further results
C=C1C(=O)O[C@@H]2C[C@@H](C)[C@@H]3C=CC(=O)[C@@]3(C)[C@@H](O)[C@H]12 [HELENALIN] | 1.42 µM | 0.62 µM | 1.45 µM |  |  |  |  | SI [2]: 2.3; SI [4]: 1
O=c1[nH]cc(F)c(=O)[nH]1 [FLUOROURACIL] | 7.9 µM | 27.6 µM | 32.6 µM | 23 µM | 0.28 µM | 0.49 µM | 8.9 µM | 
O=C1CCCC/C1=C\c1ccc(OC(=O)c2ccccc2)cc1 |  |  |  |  |  | > 50 µM |  | 
C[C@@H]1C[C@@H]([C@H](O)CC2CC(=O)NC(=O)C2)C(=O)[C@@H](C)C1 [CYCLOHEXIMIDE] |  |  |  |  |  |  |  | Inhibition [10]: 93.3%; Inhibition [11]: 71.9%; Apoptotic index [12]: 38.3; IC50 [13]: 0.93 µM
Cc1ccc(C(=O)Oc2ccc(/C=C3\CCCCC3=O)cc2)cc1 |  |  |  | 25.6 µM | 44.8 µM | > 50 µM | 22.7 µM | 
Cc1c2oc3c(C)ccc(C(=O)N[C@@H]4C(=O)N[C@H](C(C)C)C(=O)N5CCC[C@H]5C(=O)N(C)CC(=O)N(C)[C@@H](C(C)C)C(=O)O[C@@H]4C)c3nc-2c(C(=O)N[C@@H]2C(=O)N[C@H](C(C)C)C(=O)N3CCC[C@H]3C(=O)N(C)CC(=O)N(C)[C@@H](C(C)C)C(=O)O[C@@H]2C)c(N)c1=O [DACTINOMYCIN] (I: T[dV]P[Sar][NMeV] / II: T[dV]P[Sar][NMeV]; ester I:1-I:C, II:1-II:C; linker I:N-II:N via Actinocin(1to9)) |  |  |  |  |  |  |  | Inhibition [10]: 90.5%; IC80 [14]: 0.0072 µM; Inhibition [11]: 49.2%; Apoptotic index [12]: 35.5; IC50 [13]: 0.0045 µM
COc1ccc(C(=O)Oc2ccc(/C=C3\CCCCC3=O)cc2)cc1 |  |  |  | 34 µM | 43.4 µM | > 50 µM | 36.1 µM | 
CN(C)CC1CCC/C(=C\c2ccc(OC(=O)c3ccccc3)cc2)C1=O (stereo unspecified) |  |  |  | 24.1 µM | 23.4 µM | 0.18 µM | 29.4 µM | 
CN(C)CC1CCC/C(=C\c2ccc(OC(=O)/C=C/c3ccc(Br)cc3)cc2)C1=O.Cl (stereo unspecified) |  |  |  | 3.06 µM | 1.78 µM | 4.03 µM | 4.44 µM | Inhibition [10]: 84.5%; IC80 [14]: 7.63 µM; Inhibition [11]: 46.6%; Apoptotic index [12]: 59.2; IC50 [13]: 4.47 µM
O=C(CCc1ccccc1)Oc1ccc(/C=C2\CCCCC2=O)cc1 |  |  |  | 31.1 µM | 52.4 µM | 21.9 µM | 34.4 µM | 
Cc1ccc(/C=C/C(=O)Oc2ccc(/C=C3\CCCCC3=O)cc2)cc1 |  |  |  | 156 µM | 202 µM | > 50 µM | 230 µM | 
CN(C)CC1CCC/C(=C\c2ccc(OC(=O)c3ccc(Cl)cc3)cc2)C1=O.Cl (stereo unspecified) | 1.21 µM | 0.307 µM | 1.66 µM | 5.11 µM | 5.61 µM | 0.425 µM | 6.15 µM | Inhibition [10]: 88.4%; IC80 [14]: 5.6 µM; SI [2]: 5.4; Ip score [15]: 2; SI [4]: 1.4; Subcut score [16]: 10; Inhibition [11]: 62%; Apoptotic index [12]: 73.3; IC50 [13]: 3.5 µM
O=C(/C=C/c1ccc(F)cc1)Oc1ccc(/C=C2\CCCCC2=O)cc1 |  |  |  | 26.6 µM | 30.9 µM | > 50 µM | 14.4 µM | 
COc1ccc(C(=O)Oc2ccc(/C=C3\CCCC(CN(C)C)C3=O)cc2)cc1 (stereo unspecified) |  |  |  | 2.36 µM | 2.87 µM | 0.332 µM | 5.07 µM | 
CN(C)CC1CCC/C(=C\c2ccc(OC(=O)/C=C/c3ccc(F)cc3)cc2)C1=O (stereo unspecified) |  |  |  | 3.78 µM | 1.84 µM | 4.55 µM | 6 µM | 
O=C(/C=C/c1ccc(Br)cc1)Oc1ccc(/C=C2\CCCCC2=O)cc1 |  |  |  | 180 µM | 127 µM | > 50 µM | 131 µM | Inhibition [10]: 77.5%; IC80 [14]: 31.7 µM; Inhibition [11]: 69.1%; Apoptotic index [17]: 23.3; Apoptotic index [12]: 23.3; IC50 [13]: 19.8 µM
O=C(/C=C/c1ccc(Cl)c(Cl)c1)Oc1ccc(/C=C2\CCCCC2=O)cc1 | 100 µM | 53 µM | 91.2 µM | 47.3 µM | 64.8 µM | > 50 µM | 63.8 µM | SI [2]: 1.7; SI [4]: 0.9
COc1ccc(/C=C/C(=O)Oc2ccc(/C=C3\CCCCC3=O)cc2)cc1 | 25.4 µM | 9.36 µM | 49.7 µM | 2.06 µM | 10.2 µM | 9.03 µM | 8.78 µM | SI [2]: 5.3; SI [4]: 2
N[C@@H](Cc1ccc(N(CCCl)CCCl)cc1)C(=O)O | 44.6 µM | 4.65 µM | 23.5 µM |  |  |  |  | Inhibition [10]: 85.1%; Inhibition [11]: 17.3%; IC50 [13]: 2.2 µM
O=C1CCCC/C1=C\c1ccc(OC(=O)c2ccc(Cl)cc2)cc1 |  |  |  | 38 µM | 3.33 µM | 25.5 µM | 41 µM | 
CN(C)CC1CCC/C(=C\c2ccc(OC(=O)/C=C/c3ccc(Cl)cc3)cc2)C1=O.Cl (stereo unspecified) | 2.3 µM | 0.864 µM | 3.58 µM | 2.65 µM | 1.74 µM | 1.61 µM | 3.56 µM | Inhibition [10]: 78%; IC80 [14]: 4.04 µM; SI [2]: 4.1; Ip score [18]: 0; SI [4]: 1.6; Inhibition [11]: 37%; Apoptotic index [12]: 87; Subcut score [19]: 6; IC50 [13]: 2.53 µM
COc1ccc(/C=C/C(=O)Oc2ccc(/C=C3\CCCC(CN(C)C)C3=O)cc2)cc1 (stereo unspecified) |  |  |  |  |  | 2.41 µM |  | 
Cc1ccc(/C=C/C(=O)Oc2ccc(/C=C3\CCCC(CN(C)C)C3=O)cc2)cc1 (stereo unspecified) |  |  |  | 3.39 µM | 2.43 µM | 1.29 µM | 7.02 µM | 
O=C(/C=C/c1ccc(Cl)cc1)Oc1ccc(/C=C2\CCCCC2=O)cc1 | 81 µM | 60.5 µM | 91.2 µM | 78.6 µM | 64.3 µM | > 50 µM | 63.4 µM | SI [2]: 1.5; SI [4]: 1.1
O=C(/C=C/c1ccccc1)Oc1ccc(/C=C2\CCCCC2=O)cc1 | 29.1 µM | 8.32 µM | 36.3 µM | 30.7 µM | 30.7 µM | 20.3 µM | 26 µM | SI [2]: 4.4; SI [4]: 1.3

Source: ChEMBL document CHEMBL1133471, “Sequential cytotoxicity: a theory evaluated using novel 2-[4-(3-aryl-2-propenoyloxy)phenylmethylene]cyclohexanones and related compounds” (J Med Chem, 2000)
